# ChEMBL document CHEMBL3132832, “Design of Potential Bisubstrate Inhibitors against Mycobacterium tuberculosis (Mtb) 1-Deoxy-D-Xylulose 5-Phosphate Reductoisomerase (Dxr)-Evidence of a Novel Binding Mode” (Medchemcomm, 2013)
# Activity calls are given as the source filed them. The rule behind the calls is not given here.
# Legend:
# [1] = system: Mycobacterium tuberculosis; assay: Noncompetitive inhibition of His-tagged Mycobacterium tuberculosis DXR expressed in Escherichia coli BL21(DE3) using DXP as substrate at 5 to 50 uM by Lineweaver-Burk plot analysis in presence of 0.01 to 0.05 uM NADPH
# [2] = Inhibition of His-tagged Mycobacterium tuberculosis DXR expressed in Escherichia coli BL21(DE3) using DXP as substrate assessed as oxidation of NADPH preincubated for 10 mins followed by NADPH and substrate addition by spectrophotometric analysis
# In short: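 Activity was read spectrophotometrically at 37 °C as NADPH oxidation. Enzyme was preincubated with inhibitor for 10 min at 37 °C before substrate. Run in duplicate. IC50 came from nonlinear regression of dose-response plots.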
# [3] = system: Mycobacterium tuberculosis; assay: Competitive inhibition of His-tagged Mycobacterium tuberculosis DXR expressed in Escherichia coli BL21(DE3) using DXP as substrate at 5 to 50 uM by Lineweaver-Burk plot analysis in presence of NADPH
# In short: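 For mode of inhibition versus DXP, purified His-tagged Mtb Dxr was run at 37 °C with NADPH fixed at 150 µM or 30 µM depending on inhibitor. Enzyme and inhibitor were preincubated 10 min at 37 °C before substrate. NADPH oxidation was followed spectrophotometrically. Duplicates were analysed by Lineweaver-Burk plots.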
# [4] = system: Mycobacterium tuberculosis; assay: Antitubercular activity against Mycobacterium tuberculosis H37Rv ATCC 27294 after 2 weeks; assay type: functional; conditions: H37Rv ATCC 27294, 336 h
# In short: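 Mtb H37Rv was grown to OD 0.5 in 7H9 with 0.05% Tween-80, 0.2% glycerol and ADC, then diluted 1:1000. Inhibitors from 50 mg/mL DMSO stocks were serially 2-fold diluted (eight dilutions). Three independent measurements.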
# [5] = system: Mycobacterium tuberculosis; assay: Inhibition of His-tagged Mycobacterium tuberculosis DXR expressed in Escherichia coli BL21(DE3) using DXP as substrate assessed as residual activity at 100 uM preincubated for 10 mins followed by NADPH and substrate addition by spectrophotometric analysis relative to control
# In short: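 IMAC-purified His-tagged Mtb Dxr was tested with inhibitor at 100 μM, preincubated 10 min at 37 °C before substrate. NADPH oxidation was followed spectrophotometrically at 37 °C. Inhibition is relative. Duplicate assays.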
# [6] = system: Mycobacterium tuberculosis; assay: Uncompetitive inhibition of His-tagged Mycobacterium tuberculosis DXR expressed in Escherichia coli BL21(DE3) using DXP as substrate at 5 to 50 uM by Lineweaver-Burk plot analysis in presence of 0.01 to 0.05 uM NADPH
Structure (SMILES),IC50 [2],MIC99 [4],Activity [5],also measured
O=C(CCCc1ccccc1)N(O)CCCP(=O)([O-])O.[Na+],17.8 µM,> 200 µg/mL,,inhibition [1]: Active; inhibition [3]: Active
CC(=O)N(CCCP(=O)(O)O)OCCc1ccccc1,,,81.5%,
O=CN(O)CCCP(=O)(O)O [FOSMIDOMYCIN],,> 500 µg/mL,,
CC(=O)N(CCCP(=O)(O)O)OCC1CCCCC1,,,83.5%,
CCOP(=O)(CCCN(O)C(=O)CCCc1ccccc1)OCC,,200 µg/mL,,
O=C(Cc1ccccc1)N(O)CCCP(=O)(O)O,26.9 µM,,,
CC(=O)N(CCCP(=O)(O)O)OCCCc1ccccc1,,,77.5%,
O=C(C1CCCCC1)N(O)CCCP(=O)(O)O,,,80%,
CC(=O)N(CCCP(=O)(O)O)OCc1ccc(C(C)C)cc1,48.4 µM,,,
CCOP(=O)(CCCN(O)C=O)OCC,,250 µg/mL,,
CC(=O)N(O)CCCP(=O)([O-])O.[Na+],2.39 µM,> 500 µg/mL,,inhibition [3]: Active; inhibition [6]: Active
